Measured values reported in PubChem BioAssay AID463076 (The Scripps Research Institute Molecular Screening Center, 2010).
Active and inactive are the calls of the source.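 The calls were made as follows: active = compounds blocking FLT3 kinase activity with IC50 at or below 1000 nM; inactive = IC50 above 1000 nM.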

Each compound was assayed against Receptor-type tyrosine-protein kinase FLT3 (Homo sapiens) (UniProt P36888) (assay: FLT3 kinase inhibition, late-stage follow-up, selectivity assay for CK1d inhibitor project, biochemical, radioactive 33P-ATP, powder samples (AID 463076)). Conditions: purified FLT3, 33P-ATP Abltide filter-binding assay.
Sequence of Receptor-type tyrosine-protein kinase FLT3 (Homo sapiens) (P36888 whole entry, looked up): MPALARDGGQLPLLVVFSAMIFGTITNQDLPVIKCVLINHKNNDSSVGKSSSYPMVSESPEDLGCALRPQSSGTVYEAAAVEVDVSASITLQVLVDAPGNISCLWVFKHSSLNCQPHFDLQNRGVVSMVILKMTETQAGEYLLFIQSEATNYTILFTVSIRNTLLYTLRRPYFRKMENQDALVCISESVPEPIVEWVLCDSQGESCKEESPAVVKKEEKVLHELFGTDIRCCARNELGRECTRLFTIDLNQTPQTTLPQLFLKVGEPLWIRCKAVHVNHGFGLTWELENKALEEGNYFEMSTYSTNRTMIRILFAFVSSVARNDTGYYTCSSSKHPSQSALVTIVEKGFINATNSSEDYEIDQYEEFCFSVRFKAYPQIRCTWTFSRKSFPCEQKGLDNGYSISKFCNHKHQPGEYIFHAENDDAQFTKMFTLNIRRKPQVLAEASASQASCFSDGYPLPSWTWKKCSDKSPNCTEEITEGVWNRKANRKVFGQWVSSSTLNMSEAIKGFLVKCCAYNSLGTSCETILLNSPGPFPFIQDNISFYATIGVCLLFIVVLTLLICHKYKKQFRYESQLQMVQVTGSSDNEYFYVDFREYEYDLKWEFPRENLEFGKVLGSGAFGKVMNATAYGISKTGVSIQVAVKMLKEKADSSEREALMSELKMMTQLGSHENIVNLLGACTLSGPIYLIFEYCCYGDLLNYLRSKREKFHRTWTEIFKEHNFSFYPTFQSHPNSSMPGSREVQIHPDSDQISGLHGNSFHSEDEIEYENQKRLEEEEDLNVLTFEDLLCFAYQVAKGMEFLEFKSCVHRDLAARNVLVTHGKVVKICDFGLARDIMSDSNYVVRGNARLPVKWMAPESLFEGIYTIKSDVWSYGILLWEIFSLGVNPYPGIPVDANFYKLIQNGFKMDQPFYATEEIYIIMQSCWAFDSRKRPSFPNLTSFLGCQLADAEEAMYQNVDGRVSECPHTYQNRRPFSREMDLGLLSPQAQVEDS
Outline: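 System: Kinase enzyme in a cell-free radiometric reaction | Times: Kinase reaction 120 min at room temperature | Detection: Filter binding of 33P radioactivity incorporated into peptide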

IC50 | SMILES
62 nM | N#Cc1ccc2nc(CNc3nc(N4CCOCC4)nc4c3ncn4-c3ccsc3)[nH]c2c1
548 nM | CCOC(=O)c1cccc2[nH]c(CNc3nc(N4CCOCC4)nc4c3ncn4-c3ccsc3)nc12
262 nM | FC(F)(F)c1cccc2[nH]c(CNc3nc(N4CCOCC4)nc4c3ncn4-c3ccsc3)nc12
14 nM | COc1ccc2nc(CNc3nc(N4CCOCC4)nc4c3ncn4-c3ccsc3)[nH]c2c1
509 nM | FC(F)(F)c1ccc2nc(CNc3nc(N4CCOCC4)nc4c3ncn4-c3ccsc3)[nH]c2c1
975 nM | c1ccc2cc3[nH]c(CNc4nc(N5CCOCC5)nc5c4ncn5-c4ccsc4)nc3cc2c1
240 nM | O=[N+]([O-])c1ccc2nc(CNc3nc(N4CCOCC4)nc4c3ncn4-c3ccsc3)[nH]c2c1
301 nM | Clc1ccc2nc(CNc3nc(N4CCOCC4)nc4c3ncn4-c3ccsc3)[nH]c2c1
79 nM | Fc1ccc2nc(CNc3nc(N4CCOCC4)nc4c3ncn4-c3ccsc3)[nH]c2c1
inactive | Cc1ccnc(NC(=O)CCCOc2cc(=O)n(C)c3ccccc23)c1
100 nM | c1ccc2[nH]c(CNc3nc(N4CCOCC4)nc4c3ncn4-c3ccsc3)nc2c1
inactive | CC(C)n1cnc2c(NCc3nc4c([N+](=O)[O-])cccc4[nH]3)nc(N3CCOCC3)nc21
305 nM | O=[N+]([O-])c1cccc2[nH]c(CNc3nc(N4CCOCC4)nc4c3ncn4-c3ccsc3)nc12
